According to ChEMBL document CHEMBL4828740, “Discovery of Quinoxaline-Based P1-P3 Macrocyclic NS3/4A Protease Inhibitors with Potent Activity against Drug-Resistant Hepatitis C Virus Variants” (J Med Chem, 2021):

Tests used:
Hepatitis C virus [1] = test: Antiviral activity against HCV genotype 3a infected in human Huh7.5 cells incubated for 72 hrs by luciferase assay; assay type: functional, organism-based, Hepacivirus hominis; details: subtype 3a, Huh7.5, 72 h
Summary of the method: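 Huh7.5 cells stably harboring the GT-3a replicon S52/SG-Feo SHI, seeded at 8,000 cells/well. Cells lysed in 1X Passive Lysis Buffer and luciferase activity measured. EC50 taken from drug inhibition curves.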

[2] = Half life in Sprague-Dawley rat at 10 mg/kg, po measured after 0.25 to 24 hrs by LC-MS/MS analysis; assay type: ADME, organism-based; details: in vivo, time 0.25-24 hrs
[3] = Clearance in Sprague-Dawley rat at 5 mg/kg, iv measured after 0.25 to 24 hrs by LC-MS/MS analysis; assay type: ADME, organism-based; details: in vivo, time 0.25-24 hrs
Hepatitis C virus [4] = test: Antiviral activity against HCV genotype 1b harboring A156T mutant infected in human Huh7 cells incubated for 96 hrs by luciferase assay; assay type: functional, organism-based, Hepacivirus hominis; details: subtype 1b, Huh-7, 96 h
Summary of the method: (§1)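 Con1 (GT-1b) luciferase reporter replicon carrying the H77 (GT-1a) NS3 protease region, with the mutation introduced by megaprimer site-directed mutagenesis. Cured Huh7 cells were grown in DMEM with 10% heat-inactivated FBS and 0.1 mM non-essential amino acids, electroporated with replicon RNA transcripts, and kept with serially diluted inhibitor. EC50 was taken directly from the inhibition curves.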

[5] = biological target: T1, Hepatitis C virus serine protease, NS3/NS4A (Hepatitis C virus, UniProt A3EZI9+D2K2A8); test: Inhibition of HCV GT-3a NS3/4a protease using Ac-DE-D(Edans)-EE-Abu-c-[COO]-AS-K(Dabcy1)-NH2 preincubated for 1 hr followed by substrate addition; assay type: protein-complex assay, Hepatitis C virus subtype 3a
[6] = Half life in Sprague-Dawley rat at 5 mg/kg, iv measured after 0.25 to 24 hrs by LC-MS/MS analysis; assay type: ADME, organism-based; details: in vivo, time 0.25-24 hrs
Hepatitis C virus [7] = test: Antiviral activity against HCV genotype 1b harboring D168A mutant infected in human Huh7 cells incubated for 96 hrs by luciferase assay; assay type: functional, organism-based, Hepacivirus hominis; details: subtype 1b, Huh-7, 96 h; summary of the method: as §1
[8] = Cmax in Sprague-Dawley rat at 10 mg/kg, po measured after 0.25 to 24 hrs by LC-MS/MS analysis; assay type: ADME, organism-based; set-up: route oral, time 0.25-24 hrs, dose 10 mg/kg; details: in vivo
[9] = AUC(0 to 24 hrs) in Sprague-Dawley rat at 5 mg/kg, iv measured after 0.25 to 24 hrs by LC-MS/MS analysis; assay type: ADME, organism-based; set-up: route intravenous, dose 5 mg/kg, time 0.25-24 hrs; details: in vivo
[10] = Volume of distribution at steady state in Sprague-Dawley rat at 5 mg/kg, iv measured after 0.25 to 24 hrs by LC-MS/MS analysis; assay type: ADME, organism-based; details: in vivo, time 0.25-24 hrs, read-out: Vdss
[11] = Oral bioavailability in Sprague-Dawley rat at 10 mg/kg measured after 0.25 to 24 hrs by LC-MS/MS analysis; assay type: ADME, organism-based; details: in vivo, time 0.25-24 hrs
Hepatitis C virus [12] = test: Antiviral activity against HCV genotype 1b infected in human Huh7 cells incubated for 96 hrs by luciferase assay; assay type: functional, organism-based, Hepacivirus hominis; details: Huh-7, 96 h
Summary of the method: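 Con1 (GT-1b) luciferase reporter replicon carrying the H77 (GT-1a) NS3 protease region, either WT or with A156T or D168A introduced by megaprimer mutagenesis. Cured Huh7 cells grown in DMEM with 10% heat-inactivated FBS and 0.1 mM non-essential amino acids. Cells electroporated with replicon RNA and kept with serially diluted inhibitor.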

[13] = Tmax in Sprague-Dawley rat at 10 mg/kg, po measured after 0.25 to 24 hrs by LC-MS/MS analysis; assay type: ADME, organism-based; details: in vivo, time 0.25-24 hrs
[14] = biological target: T1, Hepatitis C virus serine protease, NS3/NS4A; test: Inhibition of HCV GT-1a NS3/4a protease using Ac-DE-D(Edans)-EE-Abu-c-[COO]-AS-K(Dabcy1)-NH2 preincubated for 1 hr followed by substrate addition; assay type: protein complex, Hepatitis C virus subtype 1a

SMILES | EC50 (Hepatitis C virus [1]) [nM] | half-life [2] [h] | clearance [3] [mL/min/kg] | EC50 (Hepatitis C virus [4]) [nM] | Ki [5] [nM] | half-life [6] [h] | EC50 (Hepatitis C virus [7]) [nM] | Cmax [8] [nM] | AUC(0-t) [9] [µM·h] | Vd [10] [L/kg] | bioavailability [11] [%] | EC50 (Hepatitis C virus [12]) [nM] | Tmax [13] [h] | Ki [14] [nM]
COc1ccc2nc(C)c(O[C@@H]3C[C@H]4C(=O)N[C@]5(C(=O)NS(=O)(=O)C6(C)CC6)C[C@H]5/C=C/CCCCC[C@H](NC(=O)OC5(C(F)(F)F)CCCC5)C(=O)N4C3)nc2c1 | 130 | 4.9 | 37 | 6.2 | 104 | 5.3 | 20 | 110 | 2.7 | 3.9 | 11 | 0.3 | 3 | 1.3
COc1ccc2nc(O[C@@H]3C[C@H]4C(=O)N[C@]5(C(=O)NS(=O)(=O)C6(C)CC6)C[C@H]5/C=C/CCCCC[C@H](NC(=O)OC5(C(F)(F)F)CCC5)C(=O)N4C3)c(C(F)(F)F)nc2c1 | 900 |  |  | 5.1 | 133 |  | 7.8 |  |  |  |  | 1.4 |  | 2
CCC(CC)OC(=O)N[C@H]1CCCCC/C=C/[C@@H]2C[C@@]2(C(=O)NS(=O)(=O)C2(C)CC2)NC(=O)[C@@H]2C[C@@H](Oc3nc4ccc(OC)cc4nc3C(F)(F)F)CN2C1=O |  |  |  | 85 | 840 |  | 17 |  |  |  |  | 4.1 |  | 4.6
COc1ccc2nc(C)c(O[C@@H]3C[C@H]4C(=O)N[C@]5(C(=O)NS(=O)(=O)C6(C)CC6)C[C@H]5/C=C/CCCCC[C@H](NC(=O)OCC5(C(F)(F)F)CC5)C(=O)N4C3)nc2c1 | 330 |  |  | 5.6 | 230 |  | 1.4 |  |  |  |  | 0.1 |  | 0.9
COc1ccc2nc(C)c(O[C@@H]3C[C@H]4C(=O)N[C@]5(C(=O)NS(=O)(=O)C6(C)CC6)C[C@H]5/C=C/CCCCC[C@H](NC(=O)OC5(C(F)(F)F)CCC5)C(=O)N4C3)nc2c1 | 310 |  |  | 5.9 | 96 |  | 25 |  |  |  |  | 0.3 |  | 1.5
CCC(C)(C)OC(=O)N[C@H]1CCCCC/C=C/[C@@H]2C[C@@]2(C(=O)NS(=O)(=O)C2(C)CC2)NC(=O)[C@@H]2C[C@@H](Oc3nc4ccc(OC)cc4nc3C(F)(F)F)CN2C1=O |  |  |  | 10 | 240 |  | 11 |  |  |  |  | 1.5 |  | 2.7
COc1ccc2nc(O[C@@H]3C[C@H]4C(=O)N[C@]5(C(=O)NS(=O)(=O)C6(C)CC6)C[C@H]5/C=C/CCCCC[C@H](NC(=O)OC(C)(C)C)C(=O)N4C3)c(C(F)(F)F)nc2c1 |  |  |  | 12 | 230 |  | 4.7 |  |  |  |  | 0.9 |  | 5.8
COc1ccc2nc(O[C@@H]3C[C@H]4C(=O)N[C@]5(C(=O)NS(=O)(=O)C6(C)CC6)C[C@H]5/C=C/CCCCC[C@H](NC(=O)OC5CC5)C(=O)N4C3)c(C(F)(F)F)nc2c1 |  |  |  | 36 | 522 |  | 14 |  |  |  |  | 2 |  | 14
COc1ccc2nc(O[C@@H]3C[C@H]4C(=O)N[C@]5(C(=O)NS(=O)(=O)C6(C)CC6)C[C@H]5/C=C/CCCCC[C@H](NC(=O)OC5(C)CCCC5)C(=O)N4C3)c(C(F)(F)F)nc2c1 |  |  |  | 70 | 161 |  | 16 |  |  |  |  | 5.8 |  | 0.9
CC(C)(C)[C@@H]1NC(=O)O[C@@H]2CCC[C@H]2OC/C=C/C(F)(F)c2nc3ccccc3nc2O[C@@H]2C[C@@H](C(=O)N[C@]3(C(=O)NS(=O)(=O)C4(C)CC4)C[C@H]3C(F)F)N(C2)C1=O | 30 |  |  |  |  |  | 0.2 |  |  |  |  | 0.2 |  | 
COc1ccc2nc(C)c(O[C@@H]3C[C@H]4C(=O)N[C@]5(C(=O)NS(=O)(=O)C6(C)CC6)C[C@H]5/C=C/CCCCC[C@H](NC(=O)OC5C[C@@H]6C[C@@H]6C5)C(=O)N4C3)nc2c1 (stereo not given in full) | 900 |  |  | 5.3 | 39 |  | 0.5 |  |  |  |  | 0.1 |  | 0.5
COc1ccc2nc(C)c(O[C@@H]3C[C@H]4C(=O)N[C@]5(C(=O)NS(=O)(=O)C6(C)CC6)C[C@H]5/C=C/CCCCC[C@H](NC(=O)OCC5(C)CC5(F)F)C(=O)N4C3)nc2c1 (stereo not given in full) |  |  |  | 8.3 | 100 |  | 2.1 |  |  |  |  | 0.3 |  | 3.1
COc1ccc2nc(O[C@@H]3C[C@H]4C(=O)N[C@]5(C(=O)NS(=O)(=O)C6(C)CC6)C[C@H]5/C=C/CCCCC[C@H](NC(=O)O[C@@H](C)C(C)C)C(=O)N4C3)c(C(F)(F)F)nc2c1 | 1500 |  |  | 8.7 | 447 |  | 3.1 |  |  |  |  | 0.9 |  | 6.1
COc1ccc2nc(C)c(O[C@@H]3C[C@H]4C(=O)N[C@]5(C(=O)NS(=O)(=O)C6(C)CC6)C[C@H]5/C=C/CCCCC[C@H](NC(=O)OC5(C)CCCC5)C(=O)N4C3)nc2c1 |  |  |  | 49 | 150 |  | 4.7 |  |  |  |  | 3.7 |  | 1.8
COc1ccc2nc(O[C@@H]3C[C@H]4C(=O)N[C@]5(C(=O)NS(=O)(=O)C6(C)CC6)C[C@H]5/C=C/CCCCC[C@H](NC(=O)OC5CCC5)C(=O)N4C3)c(C(F)(F)F)nc2c1 |  |  |  | 9.6 | 870 |  | 50 |  |  |  |  | 1.8 |  | 8.5
COc1ccc2nc(O[C@@H]3C[C@H]4C(=O)N[C@]5(C(=O)NS(=O)(=O)C6(C)CC6)C[C@H]5/C=C/CCCCC[C@H](NC(=O)O[C@@H](C)C(F)(F)F)C(=O)N4C3)c(C(F)(F)F)nc2c1 |  |  |  | 75 | 580 |  | 18 |  |  |  |  | 5.6 |  | 7.7
COc1ccc2nc(O[C@@H]3C[C@H]4C(=O)N[C@]5(C(=O)NS(=O)(=O)C6(C)CC6)C[C@H]5/C=C/CCCCC[C@H](NC(=O)OCC5(C)CC5(F)F)C(=O)N4C3)c(C(F)(F)F)nc2c1 (stereo not given in full) |  |  |  | 130 | 336 |  | 8.5 |  |  |  |  | 2.7 |  | 2.1
COc1ccc2nc(C)c(O[C@@H]3C[C@H]4C(=O)N[C@]5(C(=O)NS(=O)(=O)C6(C)CC6)C[C@H]5/C=C/CCCCC[C@H](NC(=O)OC5CCC5)C(=O)N4C3)nc2c1 |  |  |  | 3.4 | 110 |  | 2.7 |  |  |  |  | 0.1 |  | 0.3
COc1ccc2nc(C)c(O[C@@H]3C[C@H]4C(=O)N[C@]5(C(=O)NS(=O)(=O)C6(C)CC6)C[C@H]5/C=C/CCCCC[C@H](NC(=O)OC(C)(C)C(F)(F)F)C(=O)N4C3)nc2c1 | 160 |  |  | 3.3 | 66 |  |  |  |  |  |  | 0.8 |  | 2.6
COc1ccc2nc(O[C@@H]3C[C@H]4C(=O)N[C@]5(C(=O)NS(=O)(=O)C6(C)CC6)C[C@H]5/C=C/CCCCC[C@H](NC(=O)OC5CCCC5)C(=O)N4C3)c(C(F)(F)F)nc2c1 |  |  |  | 45 | 433 |  | 6.2 |  |  |  |  | 3.2 |  | 8.1
COc1ccc2nc(C)c(O[C@@H]3C[C@H]4C(=O)N[C@]5(C(=O)NS(=O)(=O)C6(C)CC6)C[C@H]5/C=C/CCCCC[C@H](NC(=O)OC5CCCCC5)C(=O)N4C3)nc2c1 |  |  |  | 6.8 | 145 |  | 3 |  |  |  |  | 0.2 |  | 0.9
COc1ccc2nc(O[C@@H]3C[C@H]4C(=O)N[C@]5(C(=O)NS(=O)(=O)C6(C)CC6)C[C@H]5/C=C/CCCCC[C@H](NC(=O)OC5(C(F)(F)F)CCCC5)C(=O)N4C3)c(C(F)(F)F)nc2c1 | 290 |  |  | 19 | 414 |  | 5.2 |  |  |  |  | 0.7 |  | 5.7
COc1ccc2nc(C)c(O[C@@H]3C[C@H]4C(=O)N[C@]5(C(=O)NS(=O)(=O)C6(C)CC6)C[C@H]5/C=C/CCCCC[C@H](NC(=O)O[C@H](C)C(F)(F)F)C(=O)N4C3)nc2c1 | 260 |  |  | 18 | 122 |  | 2.5 |  |  |  |  | 0.5 |  | 1.1
COc1ccc2nc(O[C@@H]3C[C@H]4C(=O)N[C@]5(C(=O)NS(=O)(=O)C6(C)CC6)C[C@H]5/C=C/CCCCC[C@H](NC(=O)OC(C)(C)C(F)(F)F)C(=O)N4C3)c(C(F)(F)F)nc2c1 | 330 |  |  | 10 | 390 |  | 4.3 |  |  |  |  | 1 |  | 3.6
COc1ccc2nc(O[C@@H]3C[C@H]4C(=O)N[C@]5(C(=O)NS(=O)(=O)C6(C)CC6)C[C@H]5/C=C/CCCCC[C@H](NC(=O)OC5(C)CCC5)C(=O)N4C3)c(C(F)(F)F)nc2c1 |  |  |  | 26 | 283 |  | 58 |  |  |  |  | 1.6 |  | 4.9
